TAAR1 agonist: human TAAR1 agonism. 360,000 compounds, 0.99% hits. CHO RD-HGA16 TAAR1, Fluo-8 calcium fluorescence; vehicle wells 0%, saturating PEA agonist 100%. activation, % at 3 µM. Q96RJ0;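 active means activation above the mean activation of all test compounds in the run plus 3 SD, cut at about 38% in these data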
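System: CHO-derived RD-HGA16 cells with stable Gα16 and human TAAR1. Times: 17-24 h plating, Fluo-8 75 min 37 °C, 30 min RT. Measured by: calcium-sensitive Fluo-8 signal, excitation 470-495, emission 515-575 nm. Read-out basis: % activation relative to PEA EC100 response. Control set: DMSO and PEA EC100. Repeats: no replicates (n 1).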
GPR7 antag: antagonists of human GPR7 (neuropeptides B/W receptor 1); GPR7-expressing cells, fluorescence antagonist assay; AID 1861; inhibition, % at 4.4 µM; 290,000 compounds, 1.1% hits; in the data active means inhibition above about 16%, passing the limit was not always enough;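 further: cells stimulated with the agonist NPW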
Target sequence (P48145 whole entry, looked up): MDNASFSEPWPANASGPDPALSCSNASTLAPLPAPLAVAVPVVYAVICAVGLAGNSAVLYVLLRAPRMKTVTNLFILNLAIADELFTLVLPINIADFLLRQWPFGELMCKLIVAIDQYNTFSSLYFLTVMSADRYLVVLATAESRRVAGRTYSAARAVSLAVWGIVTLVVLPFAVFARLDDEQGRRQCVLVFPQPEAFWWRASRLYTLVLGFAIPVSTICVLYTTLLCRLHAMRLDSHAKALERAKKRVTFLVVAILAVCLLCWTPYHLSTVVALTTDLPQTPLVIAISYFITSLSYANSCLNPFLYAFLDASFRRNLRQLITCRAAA
OX1R antag-1: blocks the human orexin 1 receptor. O43613. OX1R-expressing cells, FRET antagonist read-out. inhibition, % at 6.6 µM. 330,000 compounds, 1.8% hits. AID 485270; in the data active means inhibition mostly above about 38%, no sharp cut-off; inactive means mostly below about 40%
OX1R antag-2: antagonists of human orexin 1 receptor | 330,000 compounds, 0.43% hits | CHO/OX1R cells, Fluo-8 calcium fluorescence, orexin A | AID 434989 | inhibition, % at 5 µM;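 active means inhibition above its plate's threshold, mean inhibition of all tested compounds on the plate plus 3 SD, cut at about 37% in these data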
CHO parental Ca: signal in parental CHO cells, OX1R antagonist counter-screen | 330,000 compounds, 0.63% hits | inhibition, % at 5.6 µM | parental CHO-K1, ATP-induced calcium, Fluo-8 fluorescence | AID 463079;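 active means inhibition above that plate's mean sample inhibition plus 3 SD, cut at about 26% in these data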
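Assay system: parental CHO cells; Read-out basis: percent inhibition of ATP-evoked calcium rise, normalized to controls; Benchmarks: ATP and no-ATP DMSO wells; Compound dosing: single nominal dose of 5.6 µM per compound; Signal: Fluo-8 calcium dye fluorescence; Also added: ATP as calcium-mobilizing challenge; Repeats: singlicate.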
TAAR1 antagonist: human TAAR1 antagonism; CHO RD-HGA16 TAAR1, Fluo-8 calcium fluorescence, antagonist; inhibition, % at 3 µM; 360,000 compounds, 1.5% hits; AID 624466;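 active means inhibition above a per-plate cutoff, the mean inhibition of test compounds on that plate plus 3 SD, cut at about 49% in these data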
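System: CHO RD-HGA16 cells bearing hTAAR1. Reagent: EC80 β-phenethylamine stimulus. Schedule: seeding 17-24 h prior, 75-min 37 °C, 30-min RT dye loading. Signal: Fluo-8 intracellular calcium dye fluorescence, real-time kinetic reads. Read-out: % inhibition from peak post-agonist over basal fluorescence ratio. Benchmarks: vehicle wells and EC80 agonist wells. Replicates: n of 1.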
GPR7 antag cf: human GPR7 antagonism, confirmation assay. shares compounds with GPR7 antag. GPR7-expressing cells, calcium fluorescence antagonist mode. inhibition, % at 4.4 µM. 2,400 compounds, 52% hits. AID 1952; in the data active means inhibition above about 24%;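 further: stimulated with the GPR7 agonist NPW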
MCHR1 antagonist: antagonizes human MCHR1, a GPR7 antagonist counter-screen. MCHR1-expressing cells, fluorescence antagonist assay. inhibition, % at 4.4 µM. shares compounds with GPR7 antag. 2,400 compounds, 62% hits; in the data active means inhibition above about 22%
A number is an active result. Hits are enriched below; roughly 4.6% of the tested compounds scored in any of these assays.

`CCCCCCCCCCOC(=O)Cn1c(COc2ccccc2)[n+](C)c2ccccc21` gave TAAR1 agonist inactive, GPR7 antag 71, OX1R antag-1 inactive, OX1R antag-2 73, CHO parental Ca 62, TAAR1 antagonist inactive, GPR7 antag cf 77 and MCHR1 antagonist 94.
Screening CC(=O)c1ccc(COC(=O)Cc2ccc([N+](=O)[O-])cc2)cc1 returned TAAR1 agonist inactive, GPR7 antag 30, OX1R antag-1 inactive, OX1R antag-2 inactive, CHO parental Ca inactive, TAAR1 antagonist inactive, GPR7 antag cf 39 and MCHR1 antagonist 52.
`CC(=O)C1=C(C)N(Cc2ccc(F)cc2)C(=S)NC1c1cccc(Br)c1` (centres undefined) gave TAAR1 agonist inactive and TAAR1 antagonist inactive.
For CCC(=O)N1CCc2cc(Br)cc(S(=O)(=O)N(C)c3ccc(OC)cc3)c21 the results were TAAR1 agonist inactive, GPR7 antag 38, OX1R antag-1 inactive, OX1R antag-2 inactive, CHO parental Ca inactive, TAAR1 antagonist inactive, GPR7 antag cf inactive and MCHR1 antagonist 54.
For O=S(=O)(c1ccc(C(F)(F)F)cc1)N1CCCc2nc(-c3ccccc3)ccc21 the results were TAAR1 agonist inactive and TAAR1 antagonist inactive.
For Clc1ccc(CN2C3=NCCCN3c3ccccc32)cc1Cl the results were TAAR1 agonist inactive, GPR7 antag 24.0, OX1R antag-1 inactive, OX1R antag-2 inactive, CHO parental Ca inactive, TAAR1 antagonist inactive, GPR7 antag cf 26.1 and MCHR1 antagonist 27.4.
`CN(C)S(=O)(=O)N1CCN(CC(=O)Nc2ccc(Br)cc2)CC1` gave TAAR1 agonist inactive, GPR7 antag inactive, OX1R antag-1 inactive, OX1R antag-2 inactive, CHO parental Ca inactive and TAAR1 antagonist inactive.
Screening COCCCn1c(C(=O)NCCN2CCOCC2)cc2c(=O)n3ccccc3nc21 returned TAAR1 agonist inactive, GPR7 antag inactive, OX1R antag-1 inactive, OX1R antag-2 inactive, CHO parental Ca inactive and TAAR1 antagonist inactive.
CCCCc1c(-c2ccccc2OC)ncn1CCc1cccc(OC)c1 was read as TAAR1 agonist inactive and TAAR1 antagonist inactive.
O=C(NCCc1ccco1)C(=O)NCC1OCCCN1S(=O)(=O)c1ccc(F)cc1 (centres undefined) was read as TAAR1 agonist inactive, GPR7 antag 24, OX1R antag-1 inactive, OX1R antag-2 inactive, CHO parental Ca inactive, TAAR1 antagonist inactive, GPR7 antag cf inactive and MCHR1 antagonist inactive.
Screening CCCCC(O)(CCCC)C(=O)NN(C(=O)OC)c1ccc(C)cc1 returned TAAR1 agonist inactive, GPR7 antag 23, OX1R antag-1 inactive, OX1R antag-2 inactive, CHO parental Ca inactive, TAAR1 antagonist inactive, GPR7 antag cf inactive and MCHR1 antagonist inactive.
`COc1ccc(NC(=O)Nc2cccc([N+](=O)[O-])c2)cc1Cl` gave TAAR1 agonist inactive, GPR7 antag 34.7, OX1R antag-1 73.8, OX1R antag-2 inactive, CHO parental Ca inactive, TAAR1 antagonist inactive, GPR7 antag cf 37.8 and MCHR1 antagonist 59.4.
`C/C(=N\NC(=O)CNC(=O)c1ccco1)c1ccc(Br)cc1` gave TAAR1 agonist inactive, GPR7 antag 24, OX1R antag-1 inactive, OX1R antag-2 inactive, CHO parental Ca inactive, TAAR1 antagonist inactive, GPR7 antag cf inactive and MCHR1 antagonist inactive.
`COC(=O)C1=C(C)N(Cc2cccc(C(F)(F)F)c2)C(=NCc2ccc(C(F)(F)F)cc2)NC1c1ccc(C(F)(F)F)cc1` (centres undefined) gave TAAR1 agonist inactive and TAAR1 antagonist inactive.

Compound activity deposited in PubChem BioAssay by The Scripps Research Institute Molecular Screening Center.
